For assay [1], the system named is Rattus norvegicus. The assay is described as follows: Stimulus generalization studies in TFMPP trained animals and the number of animals responding /number to receive dose of drug was determined at dose of 1.0 mg/kg; 10/10. It counts as functional.
Assay [2] concerns the target Serotonin 2 (5-HT2) receptor (Rattus norvegicus, UniProt P30994+P08909+P14842). Briefly: Displacement of [3H]ketanserin from 5-hydroxytryptamine 2 receptor of rat cortical membrane homogenates.
Assay [3] in a line: Displacement of [3H]5-HT from 5-hydroxytryptamine 1 receptor of rat cortical membrane homogenates. Background: In a radioligand displacement assay an active substance lowers the binding of a labelled ligand.
In assay [4] the test system is Rattus norvegicus. The assay is described as follows: Compound was evaluated in stimulus generalization test using animals trained to discriminate DOM from saline, and the mean responses per min at dose of 0.1 mg/kg. It counts as functional. Summed up: (§1)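 Male Sprague-Dawley rats (n = 10) trained to discriminate 1.0 mg/kg DOM HCl from saline on a two-lever operant task, VI 15-s food reinforcement. Test doses were given ip in random order, 15 min pre-session, with at least three training sessions between tests. Responding was scored in a 2.5-min extinction session. Rats with fewer than five total responses were counted as disrupted.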

Assay [5] deals with Rattus norvegicus. The assay is described as follows: Compound was evaluated in stimulus generalization test using animals trained to discriminate DOM from saline, and the mean responses per min at dose of 0.05 mg/kg. It counts as functional. The essentials:
as §1

Assay [6] deals with Rattus norvegicus. The assay is described as follows: Compound was evaluated in stimulus generalization test using animals trained to discriminate DOM from saline, and the drug appropriate responding at dose of 0.1 mg/kg. It counts as functional. Summed up:
as §1

The test system of assay [7] is Rattus norvegicus. The assay is described as follows: Compound was evaluated in stimulus generalization test using animals trained to discriminate DOM from saline, and the drug appropriate responding at dose of 0.3 mg/kg; Not responding. Set-up: dose 0.3 mg/kg. It counts as functional, organism-based. Summed up: as §1
In assay [8] the test system is Rattus norvegicus. The assay is described as follows: Compound was evaluated in stimulus generalization test using animals trained to discriminate DOM from saline, and the drug appropriate responding at dose of 0.5 mg/kg; Not responding. Set-up: dose 0.5 mg/kg. It counts as functional, organism-based. Summed up: as §1
Assay [9] relates to Rattus norvegicus. Briefly: Compound was evaluated in stimulus generalization test using animals trained to discriminate DOM from saline, and the drug appropriate responding at dose of 2.0 mg/kg; Not responding. It counts as functional, organism-based. Set-up: dose 2 mg/kg. The essentials:
as §1

Assay [10] relates to Rattus norvegicus. The assay is described as follows: Compound was evaluated in stimulus generalization test using animals trained to discriminate DOM from saline, and the drug appropriate responding at dose of 0.05 mg/kg. It counts as functional. Summed up:
as §1

The subject of assay [11] is Rattus norvegicus. Briefly: Compound was evaluated in stimulus generalization test using animals trained to discriminate TFMPP from saline, and the drug appropriate responding at dose of 2.5 mg/kg. It counts as functional. Summed up:
(§2)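 Male Sprague-Dawley rats (n = 6) trained to discriminate 0.5 mg/kg TFMPP HCl from saline on a two-lever operant task, VI 15-s food reward. Challenge doses were given ip in random order 15 min before a 2.5-min extinction test, with at least three training sessions between tests. Fewer than five total responses was scored as disruption.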

Assay [12] has as its system Rattus norvegicus. Briefly: Compound was evaluated in stimulus generalization studies in DOM trained animals and the number of animals responding /number to receive dose of drug at dose of 2.7 mg/kg; 1/4. It counts as functional. Summed up:
as §1

For assay [13], the system named is Rattus norvegicus. Briefly: Compound was evaluated in tests of stimulus generalization using animals trained to discriminate DOM from saline, and the drug appropriate responding at dose of 2.5 mg/kg. It counts as functional. Summed up:
as §1

Assay [14] concerns Rattus norvegicus. The assay is described as follows: Compound was evaluated in tests of stimulus generalization using animals trained to discriminate DOM from saline, and the mean responses per min at dose of 2.0 mg/kg. It counts as functional. The essentials:
as §1

The subject of assay [15] is Rattus norvegicus. Briefly: Compound was evaluated in tests of stimulus generalization using animals trained to discriminate DOM from saline, and the drug appropriate responding at dose of 2.0 mg/kg. It counts as functional. Summed up: as §1
In assay [16] the test system is Rattus norvegicus. Briefly: Compound was evaluated in stimulus generalization studies in DOM trained animals and the number of animals responding /number to receive dose of drug at dose of 2.2 mg/kg; 2/5. It counts as functional. The essentials: as §1
In assay [17] the test system is Rattus norvegicus. Briefly: Compound was evaluated in tests of stimulus generalization using animals trained to discriminate DOM from saline, and the drug appropriate responding at dose of 3.0 mg/kg; Not responding. Set-up: dose 3 mg/kg. It counts as functional, organism-based. The essentials: as §1
The species named for assay [18] is Rattus norvegicus. The assay is described as follows: Compound was tested for the doses at which the animals would be expected to make approximately 50% of their responses on the DOM-appropriate lever. It counts as functional. The essentials:
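DOM-trained rats (1.0 mg/kg DOM HCl vs saline, two-lever, VI 15 s, food) were given ip doses 15 min before a 2.5-min extinction session. Where >80% of responses fell on the DOM lever (generalization), the dose expected to give about 50% DOM-lever responding was calculated from dose–response data and reported with 95% confidence limits.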

Assay [19] concerns Rattus norvegicus. The assay is described as follows: Stimulus generalization studies in TFMPP trained animals and the number of animals responding /number to receive dose of drug was determined at dose of 1 mg/kg; 3/4. It counts as functional. The essentials: as §2
Assay [20] has as its system Rattus norvegicus. The assay is described as follows: Compound was evaluated in stimulus generalization studies in DOM trained animals and the number of animals responding /number to receive dose of drug at dose of 3.0 mg/kg; 1/4. It counts as functional. Summed up:
as §1

The subject of assay [21] is Rattus norvegicus. Briefly: Compound was evaluated in tests of stimulus generalization using animals trained to discriminate DOM from saline, and the mean responses per min at dose of 2.5 mg/kg. It counts as functional. Summed up:
as §1

Assay [22] has as its system Rattus norvegicus. Briefly: Compound was evaluated in tests of stimulus generalization using animals trained to discriminate DOM from saline, and the drug appropriate responding at dose of 0.5 mg/kg. It counts as functional. The essentials: as §1
Assay [23] has as its system Rattus norvegicus. Briefly: Stimulus generalization studies in TFMPP trained animals and the number of animals responding /number to receive dose of drug was determined at dose of 0.5 mg/kg; 3/3. It counts as functional. The essentials: as §2
The subject of assay [24] is Rattus norvegicus. Briefly: Stimulus generalization studies in TFMPP trained animals and the number of animals responding /number to receive dose of drug was determined at dose of 2.5 mg/kg; 5/5. It counts as functional. Summed up:
as §2

Assay [25] deals with Rattus norvegicus. The assay is described as follows: Compound was evaluated in stimulus generalization test using animals trained to discriminate TFMPP from saline, and the mean responses per min at dose of 1.0 mg/kg. It counts as functional. Summed up: as §2
For assay [26], the system named is Rattus norvegicus. Briefly: Compound was evaluated in stimulus generalization studies in DOM trained animals and the number of animals responding /number ot receive dose of drug at dose of 2.0 mg/kg; 3/4. It counts as functional. Summed up: as §1
Assay [27] concerns Rattus norvegicus. Briefly: Compound was evaluated in stimulus generalization studies in DOM trained animals and the number of animals responding /number to receive dose of drug at dose of 2.5 mg/kg; 3/6. It counts as functional. The essentials: as §1
Assay [28] deals with Rattus norvegicus. Briefly: Compound was evaluated in tests of stimulus generalization using animals trained to discriminate DOM from saline, and the drug appropriate responding at dose of 2.2 mg/kg; Not responding. Set-up: dose 2.2 mg/kg. It counts as functional, organism-based. Summed up:
as §1

For assay [29], the system named is Rattus norvegicus. The assay is described as follows: Compound was evaluated in stimulus generalization test using animals trained to discriminate TFMPP from saline, and the mean responses per min at dose of 2.5 mg/kg. It counts as functional. The essentials: as §2
The subject of assay [30] is Rattus norvegicus. Briefly: Compound was evaluated in stimulus generalization test using animals trained to discriminate TFMPP from saline, and the mean responses per min at dose of 0.5 mg/kg. It counts as functional. The essentials: as §2
The test system of assay [31] is Rattus norvegicus. The assay is described as follows: Compound was evaluated in stimulus generalization test using animals trained to discriminate TFMPP from saline, and the drug appropriate responding at dose of 0.5 mg/kg. It counts as functional. The essentials:
as §2

Assay [32] deals with Rattus norvegicus. Briefly: Compound was evaluated in stimulus generalization studies in DOM trained animals and the number of animals responding /number to receive dose of drug at dose of 0.5 mg/kg; 3/3. It counts as functional. The essentials:
as §1

Assay [33] has as its system Rattus norvegicus. The assay is described as follows: Compound was evaluated in tests of stimulus generalization using animals trained to discriminate DOM from saline, and the mean responses per min at dose of 0.5 mg/kg. It counts as functional. The essentials:
as §1

The test system of assay [34] is Rattus norvegicus. The assay is described as follows: Compound was evaluated in tests of stimulus generalization using animals trained to discriminate DOM from saline, and the drug appropriate responding at dose of 2.7 mg/kg; Not responding. It counts as functional, organism-based. Set-up: dose 2.7 mg/kg. Summed up: as §1
Assay [35] relates to Rattus norvegicus. Briefly: Compound was evaluated in stimulus generalization test using animals trained to discriminate TFMPP from saline, and the drug appropriate responding at dose of 1.0 mg/kg. It counts as functional. Summed up:
as §2

For assay [36], the system named is Rattus norvegicus. Briefly: Stimulus generalization studies in TFMPP trained animals and the number of animals responding /number to receive dose of drug was determined at dose of 0.5 mg/kg; 6/6. It counts as functional. The essentials: as §2

Active and inactive are the calls of the source. The calls are words filed in the database; no cut-off is given here.

One may read the Ki as the equilibrium dissociation constant of an inhibitor or competing ligand from its target. A higher Ki goes with a looser hold on the target. For orientation: ED50 means the midpoint of the dose-response relation.

The molecule `COc1cc(CC(C)N)c(OC)cc1C` (stereo not given) [DOM] gave an Activity in the assay with Rattus norvegicus [1] of 10.

Regarding `COc1cccc2ccc(N)nc12`, the Ki worked out at 35 µM in assay [2] and 10.4 µM in assay [3].

As for `c1ccc(N2CCNCC2)cc1` [PHENYLPIPERAZINE], the values for the Mean response/min in the assay with Rattus norvegicus [4] and with Rattus norvegicus [5] were 11.9 and 13.1, respectively. Also, the Drug responding in the assay on Rattus norvegicus [6] worked out at 8%; in the assay with Rattus norvegicus [10], 7%. In addition, the figures for the Ki in assay [2] and in assay [3] were 2.1 µM and 0.135 µM, respectively. The Drug responding entry with Rattus norvegicus [7], in the assay with Rattus norvegicus [8] and in the assay with Rattus norvegicus [9] was “inactive” in each case.

For `c1ccc2nc(N3CCNCC3)ccc2c1` [QUIPAZINE], the inhibitory constant (Ki) in assay [2] and in assay [3] was 0.23 µM in each case.

Consider `c1ccc2c(N3CCNCC3)cccc2c1`, for which the Drug responding in the assay with Rattus norvegicus [11] is 96%; in the assay with Rattus norvegicus [13] it was 37%; in the assay on Rattus norvegicus [15], 7%; in the assay on Rattus norvegicus [22], 14%; in the assay on Rattus norvegicus [31], 15%; in the assay with Rattus norvegicus [35] it was 41%. Besides, the Activity with Rattus norvegicus [12] was 1; with Rattus norvegicus [16] it was 2; in the assay with Rattus norvegicus [19] it was 3; in the assay with Rattus norvegicus [20] it was 1; in the assay on Rattus norvegicus [23], 3; in the assay on Rattus norvegicus [24] it was 5. The Activity in the assay with Rattus norvegicus [26], in the assay on Rattus norvegicus [27] and with Rattus norvegicus [32] was 3 each time. Besides, the Mean response/min with Rattus norvegicus [14] was 8.8; in the assay on Rattus norvegicus [21] it was 2.6; in the assay on Rattus norvegicus [25], 17.3; in the assay on Rattus norvegicus [29] it was 16.4; with Rattus norvegicus [30], 19.1; with Rattus norvegicus [33], 18. Besides, the Drug responding result in the assay on Rattus norvegicus [17], in the assay on Rattus norvegicus [28] and in the assay with Rattus norvegicus [34] was “inactive” each time. For the same molecule, in the assay listed under Rattus norvegicus [18], the median effective dose (ED50) was determined as 1 mg/kg. Further, the inhibition constant Ki in [2] amounted to 0.018 µM; in assay [3], 0.005 µM.

In the case of `NC1CCc2ccccc2C1` (stereo not given), the inhibitory constant (Ki) stood at 11.1 µM in assay [2] and 0.38 µM in assay [3].

With `COc1cccc2ccc(N3CCN(C)CC3)nc12`, the inhibitory constant (Ki) in assay [2] turned out to be 1.2 µM; in assay [3] it was 1.9 µM.

With `CCCN(CCC)c1ccc2ccccc2n1`, the Ki in assay [2] amounted to 50 µM; in [3], 25 µM.

Take `Nc1cnc2ccccc2c1`: the Ki in [2] was greater than 300 µM; in assay [3], 56 µM.

Consider `COc1cccc2ccc(N3CCCCC3)nc12`, for which the Ki stood at 71 µM in assay [2] and 33 µM in assay [3].

For `COc1cccc2ccc(N3CCNCC3)nc12`, the Ki in [2] was 0.31 µM; in assay [3], 0.415 µM.

Regarding `CCCN(CCC)c1ccc2cccc(OC)c2n1`, the Ki in assay [2] was 50 µM; in [3], 45 µM.

Take `c1ccc2nc(N3CCCCC3)ccc2c1`: the Ki was greater than 150 µM in assay [2] and greater than 100 µM in assay [3].

For `FC(F)(F)c1cccc(N2CCNCC2)c1`, in the assay with Rattus norvegicus [36], the Activity was 6. The Mean response/min with Rattus norvegicus [30] came out at 18.2. Moreover, the Drug responding in the assay on Rattus norvegicus [31] is given as 92%.

The record behind these values is ChEMBL document CHEMBL1123371, “5-HT1 and 5-HT2 binding characteristics of some quipazine analogues” (J Med Chem, 1986).
